NPY-Y1 PAM-ag: potentiators or agonists of human neuropeptide Y receptor Y1. actives 0.37% (n = 220,000). activation, % at 3.6 µM. NPY-Y1 expressing cells, potentiator/agonist activation. P25929. AID 1304; in the data active means activation above about 33%, passing the limit was not always enough;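 further: cells stimulated with NPY at EC10 then isoproterenol at EC100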
NPY-Y2 antag: NPY-Y2 (human) receptor antagonism. NPY-Y2 expressing cells, antagonist mode. inhibition, % at 2.7 µM. actives 0.99% (n = 140,000). AID 793; in the data active means inhibition above about 17%
Target sequence (P49146 whole entry, looked up): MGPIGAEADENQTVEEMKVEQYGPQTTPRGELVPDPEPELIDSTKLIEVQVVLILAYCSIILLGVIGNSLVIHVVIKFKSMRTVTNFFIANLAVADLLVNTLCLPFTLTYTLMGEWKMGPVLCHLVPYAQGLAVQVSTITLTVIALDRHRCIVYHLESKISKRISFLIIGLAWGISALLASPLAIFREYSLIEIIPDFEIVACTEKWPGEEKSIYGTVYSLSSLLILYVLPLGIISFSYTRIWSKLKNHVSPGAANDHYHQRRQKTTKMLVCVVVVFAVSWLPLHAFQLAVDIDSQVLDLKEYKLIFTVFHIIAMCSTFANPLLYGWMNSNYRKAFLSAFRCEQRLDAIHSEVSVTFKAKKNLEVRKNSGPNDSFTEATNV
NPY-Y1 antag: blocks the human neuropeptide Y Y1 receptor. P25929. HEK293-CNG Y1 cells, membrane potential fluorescence; NPY at EC95, then isoproterenol. inhibition, % at 3.6 µM. actives 1% (n = 200,000). AID 1040;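 active means inhibition above the campaign mean inhibition of all tested compounds plus 3 SD, cut at about 20% in these data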
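System: HEK293 cells with Y1 receptor plus CNG channel / Probe or stimulus: NPY 25 nM then isoproterenol 1 µM plus Ro 20-1724 25 µM / Compound: one concentration, 3.6 µM, in 0.4% DMSO / Schedule: compound incubation 1 h at room temperature, readout 45 min post-stimulation / Measured by: membrane potential fluorescence / Read-out: % inhibition of NPY effect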
NPY-Y2 PAM-ag: potentiators or agonists of human neuropeptide Y receptor Y2; P49146; cells expressing NPY-Y2, potentiator/agonist read-out; activation, % at 3.6 µM; actives 0.45% (n = 220,000); AID 1359; in the data active means activation above about 27%;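 further: cells stimulated with NPY near EC25 plus isoproterenol at EC100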
Numbers stand for hits; i = inactive; nt = no result shown. In the library only some 1.9% were active in any assay of this set; here they are far more common.

SMILES | NPY-Y1 PAM-ag | NPY-Y2 antag | NPY-Y1 antag | NPY-Y2 PAM-ag
Cn1nc(C(F)(F)F)c(-c2ccc(F)cc2)c1NC(=O)c1ccco1 | i | nt | nt | i
O=C(N/C(=C\c1cccc([N+](=O)[O-])c1)C(=O)N(CCO)CCO)c1ccco1 | i | nt | i | i
O=C(CNC1CCCCCC1)Nc1ccc(N2CCCC2)cc1 | i | i | i | i
CS(=O)(=O)c1ccc2nc(N)sc2c1 | 41 | i | i | i
OC(c1cc(-c2ccc(Cl)cc2)nc2ccccc12)C1CCCCN1 (stereo not given) | i | nt | nt | i
CC1(C)Cc2c(cnn2-c2ccccc2)C(=O)/C1=N\NC(=O)c1ccccc1N | i | i | i | i
CN(C)c1ccc(/C=C/c2ccc3c4ccccc4ccc3[n+]2-c2ccccc2)cc1 | i | nt | i | 58
O=C(CN1CCN(Cc2ccc(Cl)cc2)CC1)N/N=C/c1c[nH]c2ccccc12 | i | i | i | i
CC(C)CNC(=O)c1cccc(NC(=O)C(C)Oc2ccccc2)c1 (stereo not given) | i | nt | i | i
COc1ccc(OCC(O)Cn2c(=N)n(Cc3ccccc3)c3ccccc32)cc1 (stereo not given) | i | 32 | 33 | i
Nc1ccc(O)c2c(=O)cc(-c3ccccc3Cl)oc12 | i | i | i | i
CCC(CC)C(=O)N1N=C(c2ccc(NS(C)(=O)=O)cc2)CC1c1ccc(C)cc1 (stereo not given) | i | nt | nt | i
Cc1ccc(NC(=O)C2=C(c3ccccc3)S(=O)(=O)CCS2(=O)=O)cc1 | 56 | nt | i | 55
COc1ccc(-c2nc(C#N)c(NCCc3ccccc3)o2)cc1OC | i | i | i | i
CC(=O)N(C(C)=O)N1C(=O)C2C3c4ccccc4C(c4ccccc43)C2C1=O (stereo not given) | i | nt | i | i
Cc1cc(C)c2c(CC(=O)O)coc2c1 | i | i | 23.8 | i
Cc1ccc(-c2c(C(=O)N(C)Cc3ccccc3)oc(=O)c3ccccc23)cc1 | i | 33.9 | 35.2 | i
CCOC(=O)CSc1nc2ccc(NC(C)=O)cc2s1 | 72 | i | i | 58
Cc1nc2c3cc(F)ccc3n(Cc3ccc(F)cc3)c2s1 | i | 18 | 27 | i
CCCCN(C(=O)NC(=O)Nc1ccc(C)cn1)S(C)(=O)=O | i | i | i | i
CCC(C)(C)NC(=O)C(c1ccccc1)N(Cc1cccs1)C(=O)Cn1nnc2ccccc21 (stereo not given) | i | 133 | 136 | i
Cc1cc(C)n(-c2nc(SCCN(C)C)c3c4c(sc3n2)CCCC4)n1 | i | 101 | 92 | i
CCN(CC)c1ccc(/C=C2\C(=O)c3ccc(C(=O)O)cc3C2=O)cc1 | i | i | i | i
COc1ccc2c(c1)C(C)CC(C)(C)N2C(=O)CSc1nc2ccccc2s1 (stereo not given) | i | 29 | 35 | i
O/N=C/c1cc(Br)ccc1OCc1ccc(F)cc1 | i | 18 | i | i
SMILES | NPY-Y1 PAM-ag | NPY-Y2 antag | NPY-Y1 antag | NPY-Y2 PAM-ag
CNC(=O)c1ccc(=O)n(Cc2cccc(C(F)(F)F)c2)c1 | i | nt | i | i
Nc1c2ccccc2nc2ccccc12 | 64 | nt | nt | 51
Cc1ccc(NC(=O)COc2ccccc2CNC(C)(C)CC(C)(C)C)cc1 | i | 25 | 30 | i
CC1CC(=O)NN=C1c1ccc(NCCO)c([N+](=O)[O-])c1 (stereo not given) | i | 78 | 78 | i
CC(C1CCN(Cc2cn(C)nc2-c2cccc(Cl)c2)CC1)N1CCOCC1 (stereo not given) | i | nt | i | i
Cc1ccccc1Nc1c(-c2cccnc2)nc2ccc(Br)cn12 | 79.0 | nt | i | 74.4
Cc1ccc(CN2C3=NCCN3c3ccccc32)cc1 | i | nt | i | i
Cc1onc(-c2c(Cl)cccc2Cl)c1C(=O)Nc1ccc(N2CCOCC2)cc1 | i | nt | nt | i
COc1ccc(-c2nc(C#N)c(NCc3ccc(C)cc3)o2)cc1OC | i | 26.8 | i | i
Cc1ccc(CNC(=O)CNS(=O)(=O)c2ccc3nc(C)sc3c2)cc1 | i | nt | i | i
O=C(CN1C2=NCCN2c2ccccc21)C12CC3CC(CC(C3)C1)C2 | i | 48.8 | 67.3 | i
O=C(CN1C(=O)CCC1=O)Nc1cccc(NC(=O)CN2C(=O)CCC2=O)c1 | i | nt | i | i
O=S(=O)(CCN1C=CC(C(F)(F)F)=NCC1)c1ccc(Cl)cc1Cl | i | nt | nt | i
O=C(Nc1cccc(Cl)c1)Nc1cccc(Cl)c1 | i | i | i | i
CC(C)C(c1nnnn1C(C)(C)C)N1CCN(c2cccc(Cl)c2)CC1 (stereo not given) | i | 22.3 | 47.7 | i
S=C(Nc1ccc(Br)cc1Cl)Nn1cnnc1 | i | nt | i | i
CC1CCN(Cc2c(C(=O)O)nnn2-c2nonc2N)CC1 | i | nt | i | i

Assay outcomes deposited in PubChem by The Scripps Research Institute Molecular Screening Center.
